The record followed here is ChEMBL document CHEMBL1154191, “Evaluation of spirocyclic 3-(3-fluoropropyl)-2-benzofurans as sigma1 receptor ligands for neuroimaging with positron emission tomography” (J Med Chem, 2009).

A word on the Kp: it is the ratio of the level in a tissue or fluid to that in plasma or blood.

Data set [1] has as its system Liver. Put plainly: Biodistribution in CD1 mouse liver assessed per gram of wet tissue at 400 to 600 kBq, iv after 5 mins post-injection by gamma counting. The format is ADME, organism-based. To be noted: in vivo. An outline of the steps: (§1)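 Female CD-1 mice (~8-12 weeks, 20-28 g), habituated ≥48 h and fasted 24 h with water available. The [18F] tracer (>150 GBq/μmol at end of synthesis) was given in 200 μL saline into the tail vein of conscious animals. At each time point, n=4-5, mice were anaesthetised, blood and urine sampled, then killed by cervical dislocation. Organs were weighed and γ-counted, and values calculated as % ID/g wet tissue.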

The nature of data set [2]: Ratio of drug level in cerebellum to plasma in CD1 mouse at 400 to 600 kBq, iv after 60 mins post-injection in presence of 1 mg/kg, ip sigma 1/sigma 2 receptor antagonist haloperidol treated before compound addition. In kind it is organism-based. Further details: route intravenous. An outline of the steps: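 Killed 60 min pi; blood and cerebellum weighed, γ-counted as % ID/g wet tissue, ratio derived; Student's two-tailed t test versus untreated controls.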

Data set [3] in a line: Biodistribution in CD1 mouse urine assessed as per gram of wet bladder at 400 to 600 kBq, iv after 120 mins post-injection by gamma counting. In kind it is ADME, organism-based. As to conditions: in vivo, 2 h. In outline:
as §1

The test system of data set [4] is Cerebellum. Put plainly: Biodistribution in CD1 mouse cerebellum assessed per gram of wet tissue at 400 to 600 kBq, iv after 60 mins post-injection by gamma counting in presence of 1 mg/kg, ip sigma 1/sigma 2 receptor antagonist haloperidol treated before compound addition. In kind it is organism-based. Further details: dose 1 mg/kg, route intravenous. To be noted: in vivo, 1 h. In outline: (§2)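 Blocking arm in fasted female CD-1 mice (n=5). […] Animals were killed at 60 min post-injection, and organs were weighed and γ-counted as % ID/g wet tissue. Percent change was taken against the 60 min control group, with two-tailed unpaired Student's t test.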

Data set [5] has as its system Lung. Nature of the data set: Biodistribution in CD1 mouse lung assessed per gram of wet tissue at 400 to 600 kBq, iv after 60 mins post-injection by gamma counting. In kind it is ADME, organism-based. As to conditions: in vivo, 1 h. An outline of the steps: as §1
Data set [6] is described as follows: Biodistribution in CD1 mouse urine assessed as per gram of wet bladder at 400 to 600 kBq, iv after 60 mins post-injection by gamma counting. As to conditions: in vivo, 1 h. In kind it is ADME, organism-based. In outline: as §1
Data set [7] concerns Muscle tissue. Nature of the data set: Biodistribution in CD1 mouse muscle assessed per gram of wet tissue at 400 to 600 kBq, iv after 120 mins post-injection by gamma counting. To be noted: in vivo, 2 h. In kind it is ADME, organism-based. In outline: as §1
Data set [8] has as its system Pancreas. Put plainly: Biodistribution in CD1 mouse pancreas assessed per gram of wet tissue at 400 to 600 kBq, iv after 60 mins post-injection by gamma counting. To be noted: in vivo, 1 h. The format is ADME, organism-based. An outline of the steps: as §1
Data set [9] can be described thus: Biodistribution in CD1 mouse gonad assessed per gram of wet tissue at 400 to 600 kBq, iv after 30 mins post-injection by gamma counting. In kind it is ADME, organism-based. As to conditions: in vivo, 0.5 h. An outline of the steps:
(§3)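 Female CD-1 mice (~8-12 weeks, 20-28 g) were fasted 24 h with free water. Conscious mice got 400-600 kBq [¹⁸F] tracer in saline by tail vein. At 5, 30, 60 or 120 min (n=4-5 per time) they were anesthetized, blood and urine sampled, then killed by cervical dislocation. Organs were weighed and γ-counted, giving % ID/g wet tissue.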

Data set [10] can be described thus: Biodistribution in CD1 mouse thymus assessed per gram of wet tissue at 400 to 600 kBq, iv after 60 mins post-injection by gamma counting. In kind it is ADME, organism-based. As to conditions: in vivo, 1 h. An outline of the steps:
as §1

The subject of data set [11] is Spleen. Put plainly: Biodistribution in CD1 mouse spleen assessed per gram of wet tissue at 400 to 600 kBq, iv after 60 mins post-injection by gamma counting in presence of 1 mg/kg, ip sigma 1/sigma 2 receptor antagonist haloperidol treated before compound addition. As to conditions: in vivo, 1 h. In kind it is organism-based. Also on record: route intravenous. In outline:
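They were killed at 60 min pi, and organs were weighed and γ-counted as % ID/g wet tissue. Comparison with controls used Student's t test (independent, two-tailed).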

Data set [12] concerns Intestine. Nature of the data set: Biodistribution in CD1 mouse intestine assessed per gram of wet tissue at 400 to 600 kBq, iv after 120 mins post-injection by gamma counting. The format is ADME, organism-based. To be noted: in vivo, 2 h. In outline: as §3
Data set [13] concerns Spleen. Nature of the data set: Drug uptake in CD1 mouse spleen at 400 to 600 kBq, iv after 120 mins post-injection by gamma counting relative to initial uptake. To be noted: in vivo, 2 h. The format is ADME, organism-based. An outline of the steps: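 Organ % ID/g was measured by γ-counting after tail-vein injection of 400-600 kBq [18F] tracer in saline to fasted female CD-1 mice (n=4-5 per time). The 120 min pi value is expressed relative to the initial (5 min pi) uptake.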

For data set [14], the system named is Liver. Nature of the data set: Metabolic stability in CD1 mouse liver homogenate assessed as formation of 3-(3-Fluoropropyl)-3H-spiro[[2]benzofuran-1,4'-piperidine], 4-((3-(3-fluoropropyl)-3H-spiro[isobenzofuran-1,4'-piperidine]-1'-yl)methyl)phenol and 1-(1'-benzyl-3H-spiro[isobenzofuran-1,4'-piperidine]-3-yl)-3-fluoropropan-2-ol at 200 to 300 MBq, iv after 45 mins postinjection by radio-HPLC and radio-TLC. In kind it is ADME, organism-based. To be noted: in vivo, 0.75 h. An outline of the steps:
(§4)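 Mice received 200-300 MBq [18F] tracer in 200 μL 0.9% saline via the tail vein, and samples were taken at 45 and 60 min (n=2 per time). Plasma was obtained by centrifugation (2000g, 4 °C, 10 min); brain and liver were homogenised in ice-cold 50 mM TRIS-HCl pH 7.4. Samples were precipitated with ice-cold MeCN and centrifuged (4000g, 4 °C, 15 min), and supernatants were analysed by gradient radio-HPLC and radio-TLC, with HPLC fractions γ-counted.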

The nature of data set [15]: Biodistribution in CD1 mouse adrenal gland assessed per gram of wet tissue at 400 to 600 kBq, iv after 60 mins post-injection by gamma counting in presence of 1 mg/kg, ip sigma 1/sigma 2 receptor antagonist haloperidol treated before compound addition. As to conditions: in vivo, 1 h. Further details: dose 1 mg/kg, route intravenous. The format is organism-based. An outline of the steps: as §2

Data set [16] has as its system Brain. Nature of the data set: Biodistribution in CD1 mouse brain assessed per gram of wet tissue at 400 to 600 kBq, iv after 60 mins post-injection by gamma counting. In kind it is ADME, organism-based. To be noted: in vivo, 1 h. In outline: as §3
Data set [17] concerns Heart. Put plainly: Biodistribution in CD1 mouse heart assessed per gram of wet tissue at 400 to 600 kBq, iv after 30 mins post-injection by gamma counting. In kind it is ADME, organism-based. To be noted: in vivo, 0.5 h. In outline: as §3
Data set [18] deals with Intestine. Put plainly: Biodistribution in CD1 mouse intestine assessed per gram of wet tissue at 400 to 600 kBq, iv after 5 mins post-injection by gamma counting. As to conditions: in vivo. In kind it is ADME, organism-based. An outline of the steps: as §3
For data set [19], the system named is Mus musculus. Put plainly: Plasma concentration in CD1 mouse assessed per gram of wet tissue at 400 to 600 kBq, iv after 60 mins post-injection by gamma counting in presence of 1 mg/kg, ip sigma 1/sigma 2 receptor antagonist haloperidol treated before compound addition. The format is organism-based. Also on record: route intravenous. To be noted: in vivo, 1 h. In outline: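 Female CD-1 mice, fasted 24 h. […] Blood sampled and mice killed at 60 min pi. Samples weighed, γ-counted, %ID/g calculated. Compared with controls by two-tailed independent Student's t test.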

A short description of data set [20]: Metabolic stability in CD1 mouse brain at 200 to 300 MBq, iv after 60 mins post-injection by supelcosil C18 HPLC and TLC-radiochromatography. The format is ADME, organism-based. To be noted: read-out: Stability. In outline:
as §4

In data set [21] the test system is Liver. Put plainly: Biodistribution in CD1 mouse liver assessed per gram of wet tissue at 400 to 600 kBq, iv after 60 mins post-injection by gamma counting. The format is ADME, organism-based. To be noted: in vivo, 1 h. An outline of the steps:
as §1

Data set [22] concerns Brain. Nature of the data set: Biodistribution in CD1 mouse brain assessed per gram of wet tissue at 400 to 600 kBq, iv after 120 mins post-injection by gamma counting. The format is ADME, organism-based. To be noted: in vivo, 2 h. An outline of the steps:
as §3

Data set [23] has as its system Pancreas. Nature of the data set: Biodistribution in CD1 mouse pancreas assessed per gram of wet tissue at 400 to 600 kBq, iv after 120 mins post-injection by gamma counting. The format is ADME, organism-based. As to conditions: in vivo, 2 h. An outline of the steps:
as §1

Some results are limits rather than exact numbers.

As to `[18F]CCCC1OC2(CCN(Cc3ccccc3)CC2)c2ccccc21` (stereo not drawn), the Drug uptake in data set [1] is 5.54 %ID; in [3], 49.2 %ID; in data set [4] it was 0.63 %ID; in [5] it was 4.64 %ID; in data set [6], 7.84 %ID; in [7] it was 0.97 %ID. Moreover, the Drug uptake in data set [8] is reported as 8.92 %ID; in [9], 4.11 %ID; in data set [10], 2.87 %ID; in [11] it was 1.89 %ID; in [12], 9.03 %ID; in data set [13] it was greater than 70%. Besides, the Drug uptake came to 5.72 %ID in [15]; 2.27 %ID in data set [16]; 3.75 %ID in [17]; 4.35 %ID in data set [18]; 0.63 %ID in data set [19]; 3.24 %ID in data set [21]. The values for the Drug uptake in [22] and in data set [23] were 2.14 %ID and 10.5 %ID, respectively. In data set [2], the Kp at 1 h stood at 1. Besides, in data set [14], the Activity is recorded as 45%. Further, in [20], the remaining at 1 h is no less than 95%.
